Assay results: ChEMBL document CHEMBL2176971 (Bioorg Med Chem Lett, 2012); call rule not given here

Assays:
[1] = AUCall in rat at 2 mg/kg, iv; format: ADME, organism-based; parameters: dose 2 mg/kg, route intravenous; settings: plasma
[2] = Apparent volume of distribution in rat at 2 mg/kg, iv; format: ADME, organism-based; parameters: dose 2 mg/kg, route intravenous; settings: in vivo, read-out: Vz
[3] = Cmax in rat at 2 mg/kg, iv; format: ADME, organism-based; parameters: dose 2 mg/kg, route intravenous; settings: in vivo
[4] = Cmax in dog at 10 mg/kg, po; format: ADME, organism-based, Canis lupus familiaris; parameters: dose 10 mg/kg, route oral; settings: in vivo
Method in brief: (§1)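 Dogs dosed orally at 10 mg/kg; plasma pharmacokinetic parameters determined.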

[5] = system: Rattus norvegicus; assay: AUCall in rat assessed as sulfoxide metabolite level at 20 mg/kg, po; format: ADME, organism-based, Plasma; parameters: dose 20 mg/kg, route oral; settings: in vivo
Method in brief: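 Rats given the parent sulfide compound orally at 20 mg/kg, with plasma monitored for its in vivo sulfoxide metabolite; exposure to that metabolite is reported as AUCall. A separate i.v. dose of 2 mg/kg in rats was also monitored for this metabolite.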

[6] = AUCall in rat at 20 mg/kg, po; format: ADME, organism-based; parameters: dose 20 mg/kg, route oral; settings: plasma
[7] = AUCall in dog at 2 mg/kg, iv; format: ADME, organism-based, Canis lupus familiaris; parameters: dose 2 mg/kg, route intravenous; settings: plasma
[8] = system: Rattus norvegicus; assay: Drug metabolism in rat assessed as sulfoxide metabolite formation at 2 mg/kg, iv; format: ADME, organism-based; parameters: dose 2 mg/kg, route intravenous; settings: in vivo
Method in brief: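 Rats dosed i.v. at 2 mg/kg and plasma monitored in vivo for the sulfoxide metabolite. AUCall was also measured after 20 mg/kg oral dosing.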

[9] = Cmax in rat at 20 mg/kg, po; format: ADME, organism-based; parameters: dose 20 mg/kg, route oral; settings: in vivo
[10] = Cmax in dog at 2 mg/kg, iv; format: ADME, organism-based, Canis lupus familiaris; parameters: dose 2 mg/kg, route intravenous; settings: in vivo
[11] = AUCall in dog at 10 mg/kg, po; format: ADME, organism-based, Canis lupus familiaris; parameters: dose 10 mg/kg, route oral; settings: plasma
[12] = Tmax in rat at 20 mg/kg, po; format: ADME, organism-based; parameters: dose 20 mg/kg, route oral; settings: in vivo
[13] = Solubility of the compound; format: physicochemical
[14] = Oral bioavailability in dog at 10 mg/kg; format: ADME, organism-based, Canis lupus familiaris; settings: in vivo; method in brief: as §1
[15] = Apparent volume of distribution in dog at 2 mg/kg, iv; format: ADME, organism-based, Canis lupus familiaris; parameters: dose 2 mg/kg, route intravenous; settings: in vivo, read-out: Vz
[16] = Tmax in dog at 10 mg/kg, po; format: ADME, organism-based, Canis lupus familiaris; parameters: dose 10 mg/kg, route oral; settings: in vivo; method in brief: as §1
[17] = Oral bioavailability in rat at 20 mg/kg; format: ADME, organism-based; settings: in vivo

Structure (SMILES)	AUC [1] [ng·h/mL]	Vd [2] [L/kg]	Cmax [3] [ng/mL]	also measured
COC(=O)c1ccc2c(c1)c1c(n2CCCNc2nc(OC)cc(OC)n2)CCCC1	521	11.3	182	
COc1cc(OC)nc(NCCCn2c3c(c4cc(S(C)(=O)=O)ccc42)CCCC3)n1	902	3.51	1080	
CCc1cc(CC)nc(OCCCn2c3c(c4cc(-c5nc(C)no5)ccc42)CCCC3)n1	497	18.9	1050	
Cc1noc(-c2ccc3c(c2)c2c(n3CC(F)COc3cc(F)cc(F)c3)CCCC2)n1 (stereo not drawn)	691	5.52	1710	bioavailability [17]: 38%; AUC [6]: 3140 ng·h/mL; Cmax [9]: 747 ng/mL; Tmax [12]: 2.67 h

Second part, led by results:

AUC [1] [ng·h/mL]	Vd [2] [L/kg]	Cmax [3] [ng/mL]	Structure (SMILES)	also measured
520	3.96	1240	Cc1noc(-c2ccc3c(c2)c2c(n3CCCS(=O)(=O)N(C)C)CCCC2)n1	
404	22.1	821	Cc1noc(-c2ccc3c(c2)c2c(n3CCCOc3cc(F)cc(F)c3)CCCC2)n1	
1180	3.64	2990	Cc1noc(-c2ccc3c(c2)c2c(n3CCCSc3cc(F)cc(F)c3)CCCC2)n1	Cmax [4]: 625 ng/mL; AUC [5]: 143 µg·h/L; AUC [6]: 4230 ng·h/mL; AUC [7]: 1750 ng·h/mL; Drug metabolism [8]: Not Active; Cmax [9]: 955 ng/mL; Cmax [10]: 3880 ng/mL; AUC [11]: 2010 ng·h/mL; Tmax [12]: 2.33 h; solubility [13]: > 1000 µg/mL; bioavailability [14]: 34%; Vd [15]: 1.8 L/kg; Tmax [16]: 2 h
